Data: ChEMBL document CHEMBL1142970, “Inhibition of secreted phospholipase A2. 4-glycerol derivatives of 4,5-dihydro-3-(4-tetradecyloxybenzyl)-1,2,4-4H-oxadiazol-5-one with broad activities” (J Med Chem, 2007)

Tests used:
[1] = target: T1, Phospholipase A2, membrane associated (Homo sapiens, UniProt P14555); assay: Inhibition of human group IIA PLA2 by fluorimetric assay
T1 sequence (P14555 whole entry): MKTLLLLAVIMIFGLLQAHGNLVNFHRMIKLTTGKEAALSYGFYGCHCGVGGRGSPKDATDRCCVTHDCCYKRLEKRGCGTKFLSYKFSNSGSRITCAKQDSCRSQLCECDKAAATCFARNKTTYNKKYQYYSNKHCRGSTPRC
Summary of the method: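 Fluorimetric (Radvanyi method): 1 ng synthetic hGIIA sPLA2 in 1 mL of 50 mM Tris-HCl pH 7.5, 100 mM NaCl, 1 mM EGTA, 0.1% fatty acid-free BSA, 2 µM β-pyC-10-PG. Inhibitor added in ethanol or DMSO after BSA. Reaction started with 10 mM CaCl2 (final), fluorescence rise followed 2 min.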

[2] = Lipophilicity, log P of the compound; assay type: physicochemical; conditions: octanol/water
Summary of the method: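 log P calculated from Rekker's hydrophobic fragmental constants.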

[3] = target: Phospholipase A2, major isoenzyme (Sus scrofa, UniProt P00592); assay: Inhibition of pig group IB PLA2 by fluorimetric assay
Sequence of Phospholipase A2, major isoenzyme (P00592 whole entry): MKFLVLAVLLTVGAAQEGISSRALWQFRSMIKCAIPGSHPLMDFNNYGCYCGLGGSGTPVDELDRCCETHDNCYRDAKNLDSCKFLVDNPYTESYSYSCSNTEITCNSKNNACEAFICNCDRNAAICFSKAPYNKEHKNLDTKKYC
Summary of the method: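 Porcine pancreatic sPLA2, 60 ng per 1 mL, in 50 mM Tris-HCl pH 7.5, 100 mM NaCl, 1 mM EGTA, 0.1% fatty acid-free BSA, 2 µM pyrene substrate β-pyC-10-PG. Inhibitor in ethanol or DMSO added after BSA. Activity as µmol hydrolyzed/min/mg, giving 50%-inhibition concentration.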

[4] = target: T1, Phospholipase A2, membrane associated; assay: Inhibition of human group IIA PLA2 in [3H]oleate-labeled Escherichia coli membrane by radiometric assay
Summary of the method: (§1)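 Incubation 30-60 min, time adjusted for linear hydrolysis. Stopped with 0.1 M EDTA pH 8.0/1% BSA, centrifuged 10 000g, supernatant counted. Enzyme-free controls subtracted. IC50 obtained after 10 µM screen.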

Phospholipase A2 = Phospholipase A2 (Homo sapiens, UniProt P04054); assay: Inhibition of human group IB PLA2 in [3H]oleate-labeled Escherichia coli membrane by radiometric assay; summary of the method: as §1
Sequence of Phospholipase A2 (P04054 whole entry): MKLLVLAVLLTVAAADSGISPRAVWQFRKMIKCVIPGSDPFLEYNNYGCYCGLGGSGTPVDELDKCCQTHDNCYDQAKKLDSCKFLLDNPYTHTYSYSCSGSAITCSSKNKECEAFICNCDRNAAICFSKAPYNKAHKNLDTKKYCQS

Phospholipase A2 group V = target: T2, Phospholipase A2 group V (Homo sapiens, UniProt P39877); assay: Inhibition of human group V PLA2 in [3H]oleate-labeled Escherichia coli membrane by radiometric assay; summary of the method: as §1
T2 sequence (P39877 whole entry): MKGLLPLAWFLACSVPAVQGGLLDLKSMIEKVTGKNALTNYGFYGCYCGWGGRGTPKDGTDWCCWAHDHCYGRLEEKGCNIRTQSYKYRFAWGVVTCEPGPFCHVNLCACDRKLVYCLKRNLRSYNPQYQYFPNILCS

[5] = target: T3, Group 10 secretory phospholipase A2 (Homo sapiens, UniProt O15496); assay: Inhibition of human group X PLA2 in [3H]oleate-labeled Escherichia coli membrane by radiometric assay; summary of the method: as §1
T3 sequence (O15496 whole entry): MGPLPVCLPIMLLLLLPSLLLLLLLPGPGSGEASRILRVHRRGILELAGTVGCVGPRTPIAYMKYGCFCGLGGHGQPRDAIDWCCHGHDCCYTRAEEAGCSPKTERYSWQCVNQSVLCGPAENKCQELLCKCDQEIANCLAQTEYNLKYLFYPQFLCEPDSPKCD

Row | Compound | IC50 [1] [µM] | logP ([2]; read-out: LogP) | IC50 [3] [µM] | IC50 [4] [µM] | IC50 (Phospholipase A2) [µM] | logP [2] | IC50 (Phospholipase A2 group V) [µM] | IC50 [5] [µM]
1 | CCCCCCCCCCCCCCOC(COc1ccc(-c2noc(=O)[nH]2)cc1)COC(c1ccccc1)(c1ccccc1)c1ccccc1 (racemic) | 0.9 |  | > 50 | 2 | 5.75 | 11.8 | 0.66 | 1.25
2 | CCCCCCCOCC(COc1ccc(-c2noc(=O)[nH]2)cc1)OCCCCCCC (racemic) | 50.9 | 6.3 | > 100 |  |  |  |  | 
3 | CCCCCCCCCCCCCCOC(CO)COc1ccc(-c2noc(=O)[nH]2)cc1 (racemic) | 56 | 6.59 | > 100 |  |  |  |  | 
4 | O=c1nc(-c2ccc(OCC(COCCCCc3ccccc3)OCCCCc3ccccc3)cc2)[nH]o1 (racemic) | 76.7 | 6.51 | > 100 |  |  |  |  | 
5 | CCCCCCCOCC(COc1ccc(Cc2noc(=O)[nH]2)cc1)OCCCCCCC (racemic) | 11.6 | 7.12 | > 100 |  |  |  |  | 
6 | CCCCCCCCCCCCCCO[C@@H](COc1ccc(-c2nc(=O)o[nH]2)cc1)COC(c1ccccc1)(c1ccccc1)c1ccccc1 | 0.33 |  | > 50 |  |  | 11.8 |  | 
7 | CCCCCCCCCCCCCCOC(COc1ccc(-c2noc(=O)[nH]2)cc1)COC(c1ccccc1)c1ccccc1 (racemic) | 0.28 |  | 5.6 | 5 | 18 | 10.1 | 2 | 5.3
8 | Cc1c(C(=O)C(N)=O)c2c(OCC(=O)O)cccc2n1Cc1ccccc1-c1ccccc1 |  |  |  | 0.18 | 3.3 |  | 0.27 | 4.57
9 | CCCCCCCCCCCCCCOC(COCC)COc1ccc(-c2noc(=O)[nH]2)cc1 (racemic) | 29.8 | 7.34 | > 40 |  |  |  |  | 
10 | CCCCCCCCCCCCCCOC(COCCCCCCCCCC)COc1ccc(-c2nc(=O)o[nH]2)cc1 (stereo not drawn) | 0.28 |  | > 100 | 1 | 10 | 11.5 | 0.55 | 1
11 | CCCCCCCCCCCCCCOC(COCCCCC)COc1ccc(-c2noc(=O)[nH]2)cc1 (racemic) | 8.3 | 8.72 | > 100 |  |  |  |  | 

Further lines, results first:

Row | IC50 [1] [µM] | logP ([2]; read-out: LogP) | IC50 [3] [µM] | IC50 [4] [µM] | IC50 (Phospholipase A2) [µM] | logP [2] | IC50 (Phospholipase A2 group V) [µM] | IC50 [5] [µM] | Compound
12 | 2.1 | 7.64 | 39.9 |  |  |  |  |  | CCCCCCCCCCCCCCOC(COc1ccc(Cc2nc(=O)o[nH]2)cc1)COc1ccc(Cc2nc(=O)o[nH]2)cc1
13 | 30.5 | 2.97 | > 100 |  |  |  |  |  | CCCCCOC(COc1ccc(Cc2noc(=O)[nH]2)cc1)COc1ccc(Cc2noc(=O)[nH]2)cc1
14 | 21 | 7.05 | 63.6 |  |  |  |  |  | CCCCCCCCCCCCCCOCC(COc1ccc(-c2noc(=O)[nH]2)cc1)Oc1ccc(-c2noc(=O)[nH]2)cc1 (racemic)
15 | 2.7 |  | > 100 |  |  | 9.18 |  |  | CCCCCCCCCOCC(COc1ccc(Cc2noc(=O)[nH]2)cc1)OCCCCCCCCC (racemic)
16 | 2.2 | 8.56 | 39 |  |  |  |  |  | CCCCCCCCCCCCCCOC(COCc1cccc(OC)c1)COc1ccc(-c2nc(=O)o[nH]2)cc1 (racemic)
17 | 3.1 | 7.64 | 57.8 |  |  |  |  |  | CCCCCCCCCCCCCCOCC(COc1ccc(Cc2nc(=O)o[nH]2)cc1)Oc1ccc(Cc2nc(=O)o[nH]2)cc1 (racemic)
18 | 47.7 | 7.05 | > 100 |  |  |  |  |  | CCCCCCCCCCCCCCOC(COc1ccc(-c2nc(=O)o[nH]2)cc1)COc1ccc(-c2nc(=O)o[nH]2)cc1
19 | 0.15 |  | 36.6 | 1.15 | 8.7 | 11 | 1 | 0.9 | CCCCCCCCCCCCCCCCCCOC(COCc1ccc(C#N)cc1)COc1ccc(Cc2noc(=O)[nH]2)cc1 (racemic)
20 | 0.29 |  | 2.2 | 26 | 15 | 10 | 22 | 12 | CCCCCCCCCCCCCCOC(COCCCCc1ccccc1)COc1ccc(-c2noc(=O)[nH]2)cc1 (racemic)
21 | 4 | 7.08 | > 100 |  |  |  |  |  | CCCCCCCCCCCCCCOc1ccc(Cc2noc(=O)[nH]2)cc1
22 | 14.8 | 8.48 | > 25 | > 100 | > 100 |  | > 100 | 14 | CCCCCCCCCCCCCCOC(COCc1ccccc1)COc1ccc(-c2noc(=O)[nH]2)cc1 (racemic)
23 | 1.1 | 8.94 | 9.6 | 7.6 | 7.6 |  | 1.73 | 5 | CCCCCCCCCCCCCCOC(COCc1ccc(C#N)cc1)COc1ccc(Cc2nc(=O)o[nH]2)cc1 (racemic)
